Data published in ChEMBL document CHEMBL5724801, “EUbOPEN Chemogenomics Library - Multiplex” (2024).
Where “and” joins values, the source holds several entries; their conditions need not be identical. Equal values may be shown once.

System: HEK-293T
Assay: Multiplex assay against HEK293T
Assay type: toxicity, cell-based
Settings: human
Outline: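 Live cells were stained at seeding with Hoechst33342, BioTracker Green Microtubule Cytoskeleton Dye, MitoTracker Red and Annexin V Alexa Fluor 680. Following compound addition, they were imaged on a CQ1 microscope at 37°C and 5% CO2 and gated by CellPathfinder machine learning into Hoechst high-intensity objects or normal cells, with normal cells split into healthy, pyknosed or fragmented nuclei and pyknosed cells into mitotic or apoptotic. Tubulin, mitochondrial-mass and membrane-permeability phenotypes are per cents of healthy-nucleus cells.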

[1] = 12 h, 1 µM, compound concentration 1 uM
[2] = 12 h, 10 µM, compound concentration 10 uM
[3] = 24 h, 1 µM, compound concentration 1 uM
[4] = 24 h, 10 µM, compound concentration 10 uM
[5] = 48 h, 1 µM, compound concentration 1 uM
[6] = 48 h, 10 µM, compound concentration 10 uM

O=C(NCC(=O)N1CC[C@H](N[C@H]2CC[C@@](O)(c3ccc(-c4ncccn4)cn3)CC2)C1)c1cccc(C(F)(F)F)c1 [PF-4136309]
Population Apoptotic (%) [1]: 44% and 34%
Population Fragmented Nuclei (%) [1]: 6% and 5%
Population Healthy Nuclei (%) [1]: 80%
Population Hoechst High Intensity Objects (%) [1]: 4% and 6%
Population Membrane Permeable-Phenotype (%) [1]: 0%
Population Mitochondria Different-Phenotype (%) [1]: 41% and 56%
Population Mitotic Cells (%) [1]: 56% and 66%
Population Normal (%) [1]: 95% and 93%
Population Pyknosed Nuclei (%) [1]: 13%
Population Tubulin-Different-Phenotype (%) [1]: 32% and 15%
Total Cell Count [1]: 393 and 389
Population Apoptotic (%) [2]: 39% and 48%
Population Fragmented Nuclei (%) [2]: 7% and 3%
Population Healthy Nuclei (%) [2]: 76% and 81%
Population Hoechst High Intensity Objects (%) [2]: 7% and 6%
Population Membrane Permeable-Phenotype (%) [2]: 0%
Population Mitochondria Different-Phenotype (%) [2]: 53% and 75%
Population Mitotic Cells (%) [2]: 60% and 51%
Population Normal (%) [2]: 92% and 93%
Population Pyknosed Nuclei (%) [2]: 15% and 14%
Population Tubulin-Different-Phenotype (%) [2]: 55% and 45%
Total Cell Count [2]: 358 and 295
Population Apoptotic (%) [3]: 25% and 39%
Population Fragmented Nuclei (%) [3]: 10% and 8%
Population Healthy Nuclei (%) [3]: 80%
Population Hoechst High Intensity Objects (%) [3]: 2% and 5%
Population Membrane Permeable-Phenotype (%) [3]: 0%
Population Mitochondria Different-Phenotype (%) [3]: 26% and 31%
Population Mitotic Cells (%) [3]: 74% and 60%
Population Normal (%) [3]: 97% and 94%
Population Pyknosed Nuclei (%) [3]: 9% and 11%
Population Tubulin-Different-Phenotype (%) [3]: 15% and 13%
Total Cell Count [3]: 561 and 485
Population Apoptotic (%) [4]: 35% and 57%
Population Fragmented Nuclei (%) [4]: 10% and 8%
Population Healthy Nuclei (%) [4]: 73% and 80%
Population Hoechst High Intensity Objects (%) [4]: 7% and 5%
Population Membrane Permeable-Phenotype (%) [4]: 1% and 0%
Population Mitochondria Different-Phenotype (%) [4]: 39% and 54%
Population Mitotic Cells (%) [4]: 64% and 42%
Population Normal (%) [4]: 92% and 94%
Population Pyknosed Nuclei (%) [4]: 16% and 11%
Population Tubulin-Different-Phenotype (%) [4]: 36% and 27%
Total Cell Count [4]: 450 and 384
Population Apoptotic (%) [5]: 18% and 27%
Population Fragmented Nuclei (%) [5]: 16%
Population Healthy Nuclei (%) [5]: 78% and 77%
Population Hoechst High Intensity Objects (%) [5]: 0% and 2%
Population Membrane Permeable-Phenotype (%) [5]: 1% and 0%
Population Mitochondria Different-Phenotype (%) [5]: 14% and 16%
Population Mitotic Cells (%) [5]: 81% and 72%
Population Normal (%) [5]: 99% and 97%
Population Pyknosed Nuclei (%) [5]: 4% and 5%
Population Tubulin-Different-Phenotype (%) [5]: 9% and 11%
Total Cell Count [5]: 1007 and 907
Population Apoptotic (%) [6]: 31% and 43%
Population Fragmented Nuclei (%) [6]: 13% and 11%
Population Healthy Nuclei (%) [6]: 75% and 79%
Population Hoechst High Intensity Objects (%) [6]: 5% and 4%
Population Membrane Permeable-Phenotype (%) [6]: 0%
Population Mitochondria Different-Phenotype (%) [6]: 34% and 46%
Population Mitotic Cells (%) [6]: 68% and 56%
Population Normal (%) [6]: 94% and 95%
Population Pyknosed Nuclei (%) [6]: 11% and 8%
Population Tubulin-Different-Phenotype (%) [6]: 23% and 30%
Total Cell Count [6]: 636 and 468
